# ChEMBL document CHEMBL4385642, “Optimization and biological evaluation of nicotinamide derivatives as Aurora kinase inhibitors” (Bioorg Med Chem, 2019)
# Active and inactive are the calls of the source. The calls are words filed in the database; no cut-off is given here.
# System: NCI-H1975
# Assay: Cytotoxicity in human NCI-H1975 cells assessed as reduction in cell viability incubated for 72 hrs by MTT assay
# Assay type: functional, cell-based
# Settings: NCI-H1975, 72 h
# Method in brief: (§1)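 Cells in DMEM or RPMI 1640 with 10% FBS and 1% penicillin/streptomycin were seeded at 6 × 10^3/well and grown 24 h at 37 °C, 5% CO2. They were exposed 72 h to graded compound concentrations (DMSO under 0.1%). MTT (5 mg/mL, 10 µL) was added for 4 h at 37 °C and formazan dissolved in DMSO. A492 was read against a 630 nm reference, and IC50 came from concentration–response curves.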
row,Structure (SMILES),IC50 [µM]
1,COc1cc2nccc(Oc3ccc(NC(=O)c4cnc(Cl)cc4Nc4ccccc4Br)cc3)c2cc1OC,8
2,COc1cc2nccc(Oc3ccc(NC(=O)c4cnc(Cl)cc4Nc4ccc(F)c(Br)c4)cc3)c2cc1OC,3.54
3,COc1cc2nccc(Oc3ccc(NC(=O)C4(C(=O)Nc5ccc(F)cc5)CC4)cc3)c2cc1OC [CABOZANTINIB],6.67
4,COc1cc2nccc(Oc3ccc(NC(=O)c4cnc(Cl)cc4Nc4ccc(F)c(Br)c4)cc3F)c2cc1OC,1.06

# System: SW-620
# Assay: Antiproliferative activity against human SW620 cells assessed as cell confluence level at 10 ug/ml incubated up to 84 hrs and measured every 1 hr by IncuCyte live-cell imaging assay (reference value: 86.5%)
# Assay type: functional
# Settings: not given
# Method in brief: (§2)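 SW620 cells seeded at 5 × 10^3/well and grown 24 h at 37 °C, 5% CO2 inside the IncuCyte. Compounds were then added at 0.12–10.0 µg/mL, with 0.1% DMSO as vehicle control. Phase-contrast images were taken with a 10× objective every 1 h for 84 h. Confluence was scored from the images, in triplicate.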
row,Structure (SMILES),Activity
1,COc1cc2nccc(Oc3ccc(NC(=O)c4cnc(Cl)cc4Nc4ccc(F)c(Br)c4)cc3)c2cc1OC,42.6%
2,COc1cc2nccc(Oc3ccc(NC(=O)C4(C(=O)Nc5ccc(F)cc5)CC4)cc3)c2cc1OC [CABOZANTINIB],40.9%
3,COc1cc2nccc(Oc3ccc(NC(=O)c4cnc(Cl)cc4Nc4ccc(F)c(Br)c4)cc3F)c2cc1OC,inactive

# Target: Aurora kinase B (Homo sapiens) (UniProt Q96GD4)
# Assay: Inhibition of Aurora B (unknown origin) at 0.2 uM pre-incubated for 10 mins before FAM-labeled peptide substrate addition by mobility shift assay relative to control
# Settings: not given
# Aurora kinase B (Homo sapiens), sequence (Q96GD4 whole entry): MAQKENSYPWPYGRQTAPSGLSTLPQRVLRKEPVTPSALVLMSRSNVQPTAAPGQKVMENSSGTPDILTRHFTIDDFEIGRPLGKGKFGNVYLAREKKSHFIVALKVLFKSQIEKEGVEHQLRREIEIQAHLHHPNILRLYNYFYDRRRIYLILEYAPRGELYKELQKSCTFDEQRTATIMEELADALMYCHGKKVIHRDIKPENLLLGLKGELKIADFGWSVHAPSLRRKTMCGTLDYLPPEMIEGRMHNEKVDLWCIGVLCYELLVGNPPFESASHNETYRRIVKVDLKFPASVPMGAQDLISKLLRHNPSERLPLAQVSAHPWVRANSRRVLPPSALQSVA
row,Structure (SMILES),inhibition [%]
1,COc1cc2nccc(Oc3ccc(NC(=O)c4cccnc4Nc4ccc(F)c(Br)c4)cc3F)c2cc1OC,40.7
2,COc1cc2nccc(Oc3ccc(NC(=O)c4cnc5ccc(Br)cc5c4Nc4ccc(F)c(Br)c4)cc3F)c2cc1OC,13.7
3,COc1cc2nccc(Oc3ccc(NC(=O)c4c(Nc5ccc(F)c(Br)c5)cc(C)nc4Cl)cc3F)c2cc1OC,17.7
4,COc1cc2nccc(Oc3ccc(NC(=O)c4cnc(Cl)cc4Nc4ccc(F)c(Br)c4)cc3)c2cc1OC,30.1
5,COc1cc2nccc(Oc3ccc(NC(=O)C4(C(=O)Nc5ccc(F)cc5)CC4)cc3)c2cc1OC [CABOZANTINIB],38.3
6,COc1cc2nccc(Oc3ccc(NC(=O)c4cnc(Cl)cc4Nc4ccc(F)c(Br)c4)cc3F)c2cc1OC,30.5

# Continued, values first:
row,inhibition [%],Structure (SMILES)
1,31.9,COc1cc2nccc(Oc3ccc(NC(=O)c4cnc(Cl)cc4Nc4cccc(Cl)c4)cc3)c2cc1OC
2,46.3,COc1cc2nccc(Oc3ccc(NC(=O)c4cnc(Cl)cc4Nc4cccc5ccccc45)cc3)c2cc1OC
3,56.1,COc1cc2nccc(Oc3ccc(NC(=O)c4cnc(Cl)cc4Nc4ccccc4Br)cc3)c2cc1OC

# System: HeLa
# Assay: Cytotoxicity in human HeLa cells assessed as reduction in cell viability incubated for 72 hrs by MTT assay
# Assay type: functional, cell-based
# Settings: not given
# Method in brief: as §1
row,Structure (SMILES),IC50 [µM]
1,COc1cc2nccc(Oc3ccc(NC(=O)c4cnc(Cl)cc4Nc4ccccc4Br)cc3)c2cc1OC,> 20
2,COc1cc2nccc(Oc3ccc(NC(=O)c4cnc(Cl)cc4Nc4ccc(F)c(Br)c4)cc3)c2cc1OC,> 20
3,COc1cc2nccc(Oc3ccc(NC(=O)C4(C(=O)Nc5ccc(F)cc5)CC4)cc3)c2cc1OC [CABOZANTINIB],> 20
4,COc1cc2nccc(Oc3ccc(NC(=O)c4cnc(Cl)cc4Nc4ccc(F)c(Br)c4)cc3F)c2cc1OC,> 20

# System: SW-620
# Assay: Induction of apoptosis in human SW620 cells at 3.33 ug/ml incubated for 36 hrs by IncuCyte live-cell imaging assay
# Assay type: functional, cell-based
# Settings: not given
# Method in brief: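 Apoptosis kinetics by IncuCyte imaging: SW620 cells at 5 × 10^3/well were pre-grown 24 h at 37 °C, 5% CO2, then given compound (0.12–10.0 µg/mL) or 0.1% DMSO. Green-fluorescent apoptotic cells were counted on images taken with a 10× objective every 1 h over 48 h, in triplicate.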
row,Structure (SMILES),Activity
1,COc1cc2nccc(Oc3ccc(NC(=O)c4cnc(Cl)cc4Nc4ccc(F)c(Br)c4)cc3)c2cc1OC,inactive
2,COc1cc2nccc(Oc3ccc(NC(=O)c4cnc(Cl)cc4Nc4ccc(F)c(Br)c4)cc3F)c2cc1OC,inactive

# Target: T1, Aurora kinase A (Homo sapiens) (UniProt O14965)
# T1 sequence (whole entry): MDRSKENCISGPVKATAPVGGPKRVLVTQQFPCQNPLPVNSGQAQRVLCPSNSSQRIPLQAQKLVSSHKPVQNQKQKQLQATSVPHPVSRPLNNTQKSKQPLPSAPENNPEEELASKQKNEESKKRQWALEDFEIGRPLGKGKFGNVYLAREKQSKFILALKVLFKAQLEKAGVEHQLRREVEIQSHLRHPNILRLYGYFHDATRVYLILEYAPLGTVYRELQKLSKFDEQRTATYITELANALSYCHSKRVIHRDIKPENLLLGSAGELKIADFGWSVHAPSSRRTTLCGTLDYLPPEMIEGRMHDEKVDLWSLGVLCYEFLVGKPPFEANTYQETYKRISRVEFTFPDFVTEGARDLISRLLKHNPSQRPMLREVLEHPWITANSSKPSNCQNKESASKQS
# Assay: Inhibition of Aurora A (unknown origin) at 0.2 uM pre-incubated for 10 mins before FAM-labeled peptide substrate addition by mobility shift assay relative to control
# Settings: not given
row,Structure (SMILES),inhibition [%]
1,COc1cc2nccc(Oc3ccc(NC(=O)c4cccnc4Nc4ccc(F)c(Br)c4)cc3F)c2cc1OC,48.4
2,COc1cc2nccc(Oc3ccc(NC(=O)c4cnc5ccc(Br)cc5c4Nc4ccc(F)c(Br)c4)cc3F)c2cc1OC,6.6
3,COc1cc2nccc(Oc3ccc(NC(=O)c4c(Nc5ccc(F)c(Br)c5)cc(C)nc4Cl)cc3F)c2cc1OC,0.6
4,COc1cc2nccc(Oc3ccc(NC(=O)c4cnc(Cl)cc4Nc4ccc(F)c(Br)c4)cc3)c2cc1OC,81.3
5,COc1cc2nccc(Oc3ccc(NC(=O)c4cnc(Cl)cc4Nc4ccc(F)c(Br)c4)cc3F)c2cc1OC,82.9

# Further lines, results first:
row,inhibition [%],Structure (SMILES)
1,55.1,COc1cc2nccc(Oc3ccc(NC(=O)c4cnc(Cl)cc4Nc4cccc(Cl)c4)cc3)c2cc1OC
2,59.9,COc1cc2nccc(Oc3ccc(NC(=O)c4cnc(Cl)cc4Nc4cccc5ccccc45)cc3)c2cc1OC
3,78.2,COc1cc2nccc(Oc3ccc(NC(=O)c4cnc(Cl)cc4Nc4ccccc4Br)cc3)c2cc1OC

# System: SW-620
# Assay: Cytotoxicity against human SW620 cells assessed as increase in dead cell number at 10 ug/ml incubated for 36 hrs by IncuCyte live-cell imaging assay
# Assay type: functional, cell-based
# Settings: not given
# Method in brief: (§3)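 Live-cell kinetic imaging of SW620 cells (5 × 10^3/well, 24 h pre-culture at 37 °C, 5% CO2) exposed to 0.12–10.0 µg/mL compound or 0.1% DMSO. Red-fluorescent cells were counted as dead cells, imaged with a 10× objective hourly for 84 h, in triplicate.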
row,Structure (SMILES),Activity
1,COc1cc2nccc(Oc3ccc(NC(=O)c4cnc(Cl)cc4Nc4ccc(F)c(Br)c4)cc3F)c2cc1OC,Active

# System: SW-620
# Assay: Cytotoxicity against human SW620 cells assessed as increase in dead cell number at 10 ug/ml incubated for 5 hrs by IncuCyte live-cell imaging assay
# Assay type: functional, cell-based
# Settings: not given
# Method in brief: as §3
row,Structure (SMILES),Activity
1,COc1cc2nccc(Oc3ccc(NC(=O)c4cnc(Cl)cc4Nc4ccc(F)c(Br)c4)cc3F)c2cc1OC,Active

# System: SW-620
# Assay: Cytotoxicity in human SW620 cells assessed as reduction in cell viability incubated for 72 hrs by MTT assay
# Assay type: functional, cell-based
# Settings: SW-620, 72 h
# Method in brief: as §1
row,Structure (SMILES),IC50 [µM]
1,COc1cc2nccc(Oc3ccc(NC(=O)c4cnc(Cl)cc4Nc4cccc(Cl)c4)cc3)c2cc1OC,4.33
2,COc1cc2nccc(Oc3ccc(NC(=O)c4cccnc4Nc4ccc(F)c(Br)c4)cc3F)c2cc1OC,1.86
3,COc1cc2nccc(Oc3ccc(NC(=O)c4cnc(Cl)cc4Nc4ccccc4Br)cc3)c2cc1OC,6.9
4,COc1cc2nccc(Oc3ccc(NC(=O)c4cnc(Cl)cc4Nc4ccc(F)c(Br)c4)cc3)c2cc1OC,1.33
5,COc1cc2nccc(Oc3ccc(NC(=O)C4(C(=O)Nc5ccc(F)cc5)CC4)cc3)c2cc1OC [CABOZANTINIB],3.37
6,COc1cc2nccc(Oc3ccc(NC(=O)c4cnc(Cl)cc4Nc4ccc(F)c(Br)c4)cc3F)c2cc1OC,0.61

# System: SW-620
# Assay: Antiproliferative activity against human SW620 cells assessed as effect on cell confluence level at 0.12 to 3.33 ug/ml incubated up to 84 hrs and measured every 1 hr by phase contrast microscopy
# Assay type: functional, cell-based
# Settings: not given
# Method in brief: as §2
row,Structure (SMILES),Activity
1,COc1cc2nccc(Oc3ccc(NC(=O)c4cnc(Cl)cc4Nc4ccc(F)c(Br)c4)cc3)c2cc1OC,inactive
2,COc1cc2nccc(Oc3ccc(NC(=O)C4(C(=O)Nc5ccc(F)cc5)CC4)cc3)c2cc1OC [CABOZANTINIB],inactive
3,COc1cc2nccc(Oc3ccc(NC(=O)c4cnc(Cl)cc4Nc4ccc(F)c(Br)c4)cc3F)c2cc1OC,inactive

# System: HT-29
# Assay: Cytotoxicity in human HT-29 cells assessed as reduction in cell viability incubated for 72 hrs by MTT assay
# Assay type: functional, cell-based
# Settings: HT-29, 72 h
# Method in brief: as §1
row,Structure (SMILES),IC50 [µM]
1,COc1cc2nccc(Oc3ccc(NC(=O)c4cnc(Cl)cc4Nc4ccccc4Br)cc3)c2cc1OC,> 20
2,COc1cc2nccc(Oc3ccc(NC(=O)c4cnc(Cl)cc4Nc4ccc(F)c(Br)c4)cc3)c2cc1OC,> 20
3,COc1cc2nccc(Oc3ccc(NC(=O)C4(C(=O)Nc5ccc(F)cc5)CC4)cc3)c2cc1OC [CABOZANTINIB],9.6
4,COc1cc2nccc(Oc3ccc(NC(=O)c4cnc(Cl)cc4Nc4ccc(F)c(Br)c4)cc3F)c2cc1OC,> 20

# System: SW-620
# Assay: Antiproliferative activity against human SW620 cells assessed as effect on cell confluence level at 0.12 to 3.33 ug/ml incubated up to 84 hrs and measured every 1 hr by IncuCyte live-cell imaging assay
# Assay type: functional, cell-based
# Settings: not given
# Method in brief: as §2
row,Structure (SMILES),Activity
1,COc1cc2nccc(Oc3ccc(NC(=O)c4cnc(Cl)cc4Nc4ccc(F)c(Br)c4)cc3)c2cc1OC,inactive
2,COc1cc2nccc(Oc3ccc(NC(=O)C4(C(=O)Nc5ccc(F)cc5)CC4)cc3)c2cc1OC [CABOZANTINIB],inactive
3,COc1cc2nccc(Oc3ccc(NC(=O)c4cnc(Cl)cc4Nc4ccc(F)c(Br)c4)cc3F)c2cc1OC,inactive

# System: SW-620
# Assay: Antiproliferative activity against human SW620 cells assessed as cell confluence level at 10 ug/ml incubated up to 84 hrs and measured every 1 hr by phase contrast microscopy (reference value: 86.5%)
# Assay type: functional
# Settings: not given
# Method in brief: as §2
row,Structure (SMILES),Activity
1,COc1cc2nccc(Oc3ccc(NC(=O)c4cnc(Cl)cc4Nc4ccc(F)c(Br)c4)cc3)c2cc1OC,42.6%
2,COc1cc2nccc(Oc3ccc(NC(=O)C4(C(=O)Nc5ccc(F)cc5)CC4)cc3)c2cc1OC [CABOZANTINIB],40.9%
3,COc1cc2nccc(Oc3ccc(NC(=O)c4cnc(Cl)cc4Nc4ccc(F)c(Br)c4)cc3F)c2cc1OC,inactive
